Source: ChEMBL document CHEMBL2163234, “Design and characterization of optimized adenosine A₂A/A₁ receptor antagonists for the treatment of Parkinson's disease” (J Med Chem, 2012)
Values belong to the compound of their own block, whether it stands above or below them. Active and inactive are the calls of the source. The calls are words filed in the database; no cut-off is given here.

Columns and labels:
[1] = target: Adenosine receptor A2a (Homo sapiens, UniProt P29274); assay: Antagonist activity at human Adenosine receptor A2a assessed as inhibition of cAMP production; assay type: functional
[2] = test system: Mus musculus; assay: Reversal of haloperidol-induced catalepsy in BALB/c mouse assessed as time duration of anticataleptic activity mouse at 10 mg/kg, po; assay type: functional
Method in brief: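 Duration study: fasted male Balb/c mice are dosed with haloperidol 1 mg/kg sc, then drug 10 mg/kg po in 0.5% methylcellulose. Bar-test catalepsy time (max 60 s) is measured repeatedly at 30 min and at 1, 2 and 4 h after dosing. n = 8 per group; mean ± SEM; Dunnett test.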

[3] = test system: Mus musculus; assay: Reversal of haloperidol-induced catalepsy in BALB/c mouse at 10 mg/kg, po measured 1 hr post dose; assay type: functional
Method in brief: (§1)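 Fasted male Balb/c mice receive haloperidol 1 mg/kg sc in 0.3% tartaric acid/saline, then drug po in 0.5% methylcellulose 30 min later (0.1–10.0 mg/kg, or 10 mg/kg as % reversal). At 1 h post-dose, forepaws are placed on a bar 3.5 cm high and time in cataleptic position is recorded (max 60 s). Blinded; n = 8–12; mean ± SEM; Dunnett test.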

[4] = target: T1, Adenosine receptor A1 (Homo sapiens, UniProt P30542); assay: Antagonist activity at human Adenosine receptor A1 assessed as inhibition of cAMP production; assay type: functional
T1 sequence (P30542 whole entry): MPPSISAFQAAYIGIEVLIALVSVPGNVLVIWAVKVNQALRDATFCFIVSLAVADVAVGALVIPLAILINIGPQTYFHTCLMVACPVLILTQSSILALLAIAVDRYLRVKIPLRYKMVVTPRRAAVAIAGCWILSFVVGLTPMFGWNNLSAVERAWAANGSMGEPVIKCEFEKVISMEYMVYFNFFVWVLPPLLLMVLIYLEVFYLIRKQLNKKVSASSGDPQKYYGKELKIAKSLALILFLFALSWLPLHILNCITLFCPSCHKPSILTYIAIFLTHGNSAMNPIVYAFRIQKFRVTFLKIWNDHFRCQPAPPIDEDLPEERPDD

[5] = test system: Mus musculus; assay: Reversal of haloperidol-induced catalepsy in po dosed BALB/c mouse measured 1 hr post dose; assay type: functional; conditions: for minimal effective dose: read-out: MED; method in brief: as §1
[6] = Volume of distribution at steady state in cynomolgus monkey at 2 mg/kg, iv administered as single dose; assay type: ADME, organism-based, Macaca fascicularis; parameters: dose 2 mg/kg, route intravenous; conditions: in vivo, read-out: Vdss
Method in brief: (§2)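 Fasted animals (male Sprague-Dawley rats, male Balb/c mice, male and female cynomolgus monkeys) received a single iv dose or oral 10 mg/kg in 0.5% methylcellulose. Blood came from 3–4 animals per time point by orbital sinus (rats) or cardiac puncture (mice), or serially by venipuncture (monkeys). Plasma was acetonitrile-precipitated and analysed by LC-MS/MS (LOQ 0.7–2 ng/mL), with noncompartmental analysis.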

[7] = test system: Rattus norvegicus; assay: Antiparkinsonian activity in Sprague-Dawley rat 6-OHDA lesion model assessed as increase in number of contralateral rotations dosed orally 6 weeks post OHDA-challenge; assay type: functional, organism-based
Method in brief: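 Rats receive 6-OHDA 12 μg unilaterally into the medial forebrain bundle. Inclusion required ≥125 contralateral rotations in 1 h after apomorphine 0.05 mg/kg sc. Design is within-subject, with drug 0.1–10.0 mg/kg po in 20% HPβCD after 30 min acclimation. Contralateral 360° turns are counted by a tethered optical sensor for 60 min. Mean ± SEM, n = 16, Tukey test.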

[8] = Volume of distribution at steady state in BALB/c mouse at 2 mg/kg, iv administered as single dose; assay type: ADME, organism-based; parameters: dose 2 mg/kg, route intravenous; conditions: in vivo, read-out: Vdss; method in brief: as §2
[9] = Clearance in cynomolgus monkey at 2 mg/kg, iv and 10 mg/kg, po administered as single dose; assay type: ADME, organism-based, Macaca fascicularis; conditions: in vivo; method in brief: as §2
[10] = test system: Mus musculus; assay: Antiparkinsonian activity in CF-1 mouse assessed as reversal of reserpine-induced akinesia administered orally 18 hrs before reserpine challenge and measured 60 mins post dose by spontaneous locomotor activity assay; conditions: CF-1, po, read-out: MED
[11] = Cmax in Sprague-Dawley rat plasma at 10 mg/kg, po administered as single dose; assay type: ADME, organism-based; parameters: dose 10 mg/kg, route oral; method in brief: as §2
[12] = test system: Rattus norvegicus; assay: Reversal of haloperidol-induced catalepsy in po dosed Sprague-Dawley rat dosed 60 mins before haloperidol challenge and measured 1 hr post dose; assay type: functional; conditions: for minimal effective dose: read-out: MED
[13] = test system: Rattus norvegicus; assay: Antiparkinsonian activity in Sprague-Dawley rat 6-OHDA lesion model assessed as potentiation of 10 mg/kg, po L-DOPA-induced increase in number of contralateral rotations dosed orally 6 weeks post OHDA-challenge; assay type: functional; conditions: 1008 h, read-out: MED
Method in brief: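 Rats lesioned unilaterally in the medial forebrain bundle with 6-OHDA 12 μg were selected by apomorphine rotation (≥125 turns/h). Each rat serves as its own control, with randomized session days. Drug 0.1–10.0 mg/kg po (20% HPβCD) is given and followed 60 min later by L-DOPA 10 mg/kg po plus carbidopa, with rotations recorded over 120 min. Total contralateral turns reported; n = 16; Tukey test.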

[14] = Clearance in Sprague-Dawley rat at 2 mg/kg, iv and 10 mg/kg, po administered as single dose; assay type: ADME, organism-based; conditions: in vivo; method in brief: as §2
[15] = Oral bioavailability in BALB/c mouse at 10 mg/kg administered as single dose; assay type: ADME, organism-based; conditions: in vivo; method in brief: as §2
[16] = Clearance in BALB/c mouse at 2 mg/kg, iv and 10 mg/kg, po administered as single dose; assay type: ADME, organism-based; conditions: in vivo; method in brief: as §2
[17] = Cmax in cynomolgus monkey plasma at 10 mg/kg, po administered as single dose; assay type: ADME, organism-based, Macaca fascicularis; parameters: dose 10 mg/kg, route oral; method in brief: as §2
[18] = Terminal half life in cynomolgus monkey at 10 mg/kg, po administered as single dose; assay type: ADME, organism-based, Macaca fascicularis; parameters: dose 10 mg/kg, route oral; conditions: in vivo, read-out: beta t1/2 (converted); method in brief: as §2
[19] = test system: Rattus norvegicus; assay: Antiparkinsonian activity in Wistar rat assessed as reversal of reserpine-induced akinesia administered orally 18 hrs before reserpine challenge and measured 60 mins post dose by spontaneous locomotor activity assay; conditions: for minimal effective dose: po, read-out: MED
[20] = Cmax in Sprague-Dawley rat brain at 2 mg/kg, iv and 10 mg/kg, po administered as single dose; assay type: ADME, organism-based
Method in brief: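 Tissue distribution: fasted male Sprague-Dawley rats get 10 mg/kg po in 0.5% methylcellulose. Four rats per time point are euthanized, and brain is weighed, homogenized in methanol, evaporated and reconstituted. Blood and plasma are acetonitrile-treated. Drug levels are measured by LC-MS/MS.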

[21] = Volume of distribution at steady state in Sprague-Dawley rat at 2 mg/kg, iv administered as single dose; assay type: ADME, organism-based; parameters: dose 2 mg/kg, route intravenous; conditions: in vivo, read-out: Vdss; method in brief: as §2
[22] = Oral bioavailability in cynomolgus monkey at 10 mg/kg administered as single dose; assay type: ADME, organism-based, Macaca fascicularis; conditions: in vivo; method in brief: as §2
[23] = Terminal half life in Sprague-Dawley rat at 10 mg/kg, po administered as single dose; assay type: ADME, organism-based; parameters: dose 10 mg/kg, route oral; conditions: in vivo, read-out: beta t1/2 (converted); method in brief: as §2
[24] = Half life in BALB/c mouse at 10 mg/kg, po administered as single dose; assay type: ADME, organism-based; parameters: dose 10 mg/kg, route oral; conditions: in vivo; method in brief: as §2
[25] = Cmax in BALB/c mouse plasma at 10 mg/kg, po administered as single dose; assay type: ADME, organism-based; parameters: dose 10 mg/kg, route oral; method in brief: as §2
[26] = Oral bioavailability in Sprague-Dawley rat at 10 mg/kg administered as single dose; assay type: ADME, organism-based; conditions: in vivo; method in brief: as §2
[27] = Clearance in cynomolgus monkey at 1 mg/kg, iv and 10 mg/kg, po administered as single dose; assay type: ADME, organism-based, Macaca fascicularis; conditions: in vivo; method in brief: as §2
[28] = test system: Rattus norvegicus; assay: Reversal of haloperidol-induced catalepsy in Sprague-Dawley rat at 10 mg/kg, po dosed 60 mins before haloperidol challenge and measured 1 to 4 hrs post dose; assay type: functional, organism-based; parameters: dose 10 mg/kg
[29] = Volume of distribution at steady state in cynomolgus monkey at 1 mg/kg, iv administered as single dose; assay type: ADME, organism-based, Macaca fascicularis; parameters: dose 1 mg/kg, route intravenous; conditions: in vivo, read-out: Vdss; method in brief: as §2
[30] = test system: Rattus norvegicus; assay: Reversal of haloperidol-induced catalepsy in Sprague-Dawley rat assessed as time duration of anticataleptic activity at 1 mg/kg, po dosed 60 mins before haloperidol challenge and measured post dose

Adenosine receptor A2a, sequence (P29274 whole entry): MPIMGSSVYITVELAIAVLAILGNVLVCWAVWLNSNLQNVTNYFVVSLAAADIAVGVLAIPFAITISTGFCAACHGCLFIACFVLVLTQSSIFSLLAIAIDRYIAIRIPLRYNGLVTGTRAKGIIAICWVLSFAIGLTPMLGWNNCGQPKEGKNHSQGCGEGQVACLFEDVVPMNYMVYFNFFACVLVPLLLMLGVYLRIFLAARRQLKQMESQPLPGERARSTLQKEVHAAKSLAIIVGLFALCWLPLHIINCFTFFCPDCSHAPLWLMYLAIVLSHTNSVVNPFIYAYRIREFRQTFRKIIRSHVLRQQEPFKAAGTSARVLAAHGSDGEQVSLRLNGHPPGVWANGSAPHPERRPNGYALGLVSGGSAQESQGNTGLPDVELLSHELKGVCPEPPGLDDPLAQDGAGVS

Structure (SMILES): CN1CCN(C(=O)c2ccc3c(c2)-c2nc(N)nc(-c4ccccc4)c2C3=O)CC1
ED50 [5]: 0.4 mg/kg
minimal effective dose [5]: 1 mg/kg
Vd [6]: 4 L/kg
Activity [7]: Dose-dependent effect
Vd [8]: 11 L/kg
clearance [9]: 15 mL/min/kg
minimal effective dose [10]: 1 mg/kg
Cmax [11]: 968 nM
Activity [12]: Dose-dependent effect
ED50 [12]: 0.6 mg/kg
minimal effective dose [12]: 1 mg/kg
minimal effective dose [13]: 1 mg/kg
clearance [14]: 52 mL/min/kg
bioavailability [15]: 41%
clearance [16]: 37 mL/min/kg
Cmax [17]: 1460 nM
half-life [18]: 4.3 h
Time [2]: 4 h
Activity [19]: Dose-dependent effect
minimal effective dose [19]: 1 mg/kg
Cmax [20]: 459 nM
Vd [21]: 6 L/kg
bioavailability [22]: 47%
half-life [23]: 3.6 h
half-life [24]: 3.8 h
Cmax [25]: 1700 nM
bioavailability [26]: 45%

Structure (SMILES): Nc1nc(-c2ccccc2)c2c(n1)-c1cc(CN3CCCC3)ccc1C2=O
ED50 [5]: 0.2 mg/kg
Vd [8]: 13 L/kg
clearance [14]: 85 mL/min/kg
clearance [27]: 56 mL/min/kg
clearance [16]: 440 mL/min/kg
Activity [28]: Active
Vd [21]: 7 L/kg
Vd [29]: 7 L/kg

Structure (SMILES): Nc1nc(-c2ccccc2)c2c(n1)-c1cc(C(=O)c3cccnc3)ccc1C2=O
Ki [1]: 0.5 nM
Activity [3]: <50%
Ki [4]: 1.8 nM

Structure (SMILES): CC1CC[C@@H](C)N1Cc1ccc2c(c1)-c1nc(N)nc(-c3ccccc3)c1C2=O (mixture of isomers)
ED50 [5]: 3.2 mg/kg
Ki [1]: 13.1 nM
Ki [4]: 37.3 nM

Structure (SMILES): Nc1nc(-c2ccccc2)c2c(n1)-c1cc(CN3C4CCC3CC4)ccc1C2=O
ED50 [5]: 1 mg/kg
Ki [1]: 3.1 nM
Ki [4]: 223 nM

Structure (SMILES): Nc1nc(-c2ccccc2)c2c(n1)-c1cc(OCCN3CCOCC3)ccc1C2=O
ED50 [5]: < 0.1 mg/kg
minimal effective dose [5]: 0.1 mg/kg
Vd [6]: 2 L/kg
Activity [7]: Dose-dependent effect
Vd [8]: 5 L/kg
clearance [9]: 7 mL/min/kg
minimal effective dose [10]: 1 mg/kg
Cmax [11]: 1650 nM
Activity [12]: Dose-dependent effect
ED50 [12]: 0.3 mg/kg
minimal effective dose [12]: 1 mg/kg
minimal effective dose [13]: 1 mg/kg
clearance [14]: 19 mL/min/kg
bioavailability [15]: 61%
clearance [16]: 97 mL/min/kg
Cmax [17]: 2770 nM
half-life [18]: 5.5 h
Time [2]: 4 h
Activity [19]: Dose-dependent effect
minimal effective dose [19]: 1 mg/kg
Time [30]: 4 h
Cmax [20]: 4160 nM
Vd [21]: 1 L/kg
bioavailability [22]: 55%
half-life [23]: 1.2 h
half-life [24]: 1.1 h
Cmax [25]: 1080 nM
bioavailability [26]: 18%

The next lines start with results.

Ki [1]: 1.4 nM
Ki [4]: 5.2 nM
Structure (SMILES): N#Cc1cncc(Cc2ccc3c(c2)-c2nc(N)nc(-c4ccccc4)c2C3=O)c1
Time [2]: 2 h
Activity [3]: 100%

Ki [1]: 0.1 nM
Ki [4]: 0.5 nM
Structure (SMILES): Nc1nc(-c2ccccc2)c2c(n1)-c1cc(Cc3cnccc3Cl)ccc1C2=O
Activity [3]: 100%

Ki [1]: 0.7 nM
Ki [4]: 2.5 nM
Structure (SMILES): Nc1nc(-c2ccccc2)c2c(n1)-c1cc(Cc3ccncc3F)ccc1C2=O
Activity [3]: 100%

Ki [1]: 1.3 nM
Ki [4]: 6 nM
Structure (SMILES): Nc1nc(-c2ccccc2)c2c(n1)-c1cc(Cc3cncc(F)c3)ccc1C2=O
Activity [3]: 100%

Ki [1]: 1.6 nM
Ki [4]: 29.3 nM
Structure (SMILES): Nc1nc(-c2ccccc2)c2c(n1)-c1cc(C(F)(F)c3cccnc3)ccc1C2=O
Activity [3]: <50%

Ki [1]: 0.3 nM
Ki [4]: 2.4 nM
Structure (SMILES): Nc1nc(-c2ccccc2)c2c(n1)-c1cc(Cc3cccnc3)ccc1C2=O
ED50 [5]: < 1 mg/kg
Time [2]: 4 h
